Measurements taken from publication PMC6448596 (Cell reports, 2019).

What was measured:
[1] = test system: TP53 mRNA on polysomes in MV4:11 cells; test: Polysome fractionation with RT-qPCR; format: cell-based, human; details: MV4:11, 5 μM, 24 h
Method in brief: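 15 × 10^6 MV4:11 cells were treated 24 h with 5 μM test compound or DMSO and lysed 10 min on ice. Target mRNAs in monosomal and polysomal fractions were measured by RT-qPCR and normalized to GAPDH. Values were expressed as percent of total RNA, relative to DMSO.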

[2] = test system: p53 and p21 protein levels in Molm13 cells; test: p53/p21 induction western blot; format: cell-based, human; details: Molm13, 3 μM, 24 h
Method in brief: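 Treatment lasted 24 h with test compound or its negative control, at 2 μM in MV4:11 and 3 μM in Molm13. Comparators were 2 μM Nutlin-3 or 0.1% DMSO. Four million cells were PBS-washed and lysed 10 min on ice in Kischkel buffer. p53 and p21 were detected by western blot, with histone H3 as loading control.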

[3] = test system: Molm13 clones CRISPR-targeted with EGFP or p53 gRNA; test: Proliferation assay in CRISPR-targeted Molm13 clones; format: cell-based; details: Homo sapiens, MOLM-13, 72 h, Molm13 clone 2p (p53 gRNA), 3-day treatment
[4] = biological target: MLL1 complex (Homo sapiens, UniProt P61964); test: MLL1 HMT assay; format: biochemical
[5] = test system: HEL cells; test: Proliferation assay; format: cell-based; details: Homo sapiens, 72 h
Method in brief: (§1)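 CellTiter-Glo, 5,000 cells/well. Cells received 0.1% DMSO or at least five two-fold dilutions of test compound (top 50 μM, final DMSO 0.1%), in triplicate wells and ≥2 biological replicates, for 72 h at 37°C. Reagent was added after equilibration to RT, with 30 min dark incubation before luminescence. Signals were normalized to DMSO wells and GI50 obtained by curve fitting. Curve error bars are SEM.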

[6] = test system: protein synthesis in MV4:11 cells; test: Relative protein synthesis rates; format: cell-based, human; details: MV4:11, 2 μM
Method in brief: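 Cycloheximide 30 min before OPP served as positive control; an OPP-free sample set background. Alexa647 signal was read by flow (≥10,000 events, doublets excluded). Biological triplicate, SEM.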

[7] = test system: GDM-1 cells; test: Proliferation assay; format: cell-based; details: Homo sapiens, GDM-1, 72 h
Method in brief: as §1

[8] = test system: SET-2 cells; test: Proliferation assay; format: cell-based; details: Homo sapiens, SET-2, 72 h
Method in brief: as §1

[9] = test system: MONO-Mac-6 cells; test: Proliferation assay; format: cell-based; details: Homo sapiens, MONO-MAC-6, 72 h
Method in brief: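 MONO-MAC-6 cells were maintained in RPMI with 10% FBS, non-essential amino acids and OPI supplement. CellTiter-Glo used 5,000 cells/well and ≥5 two-fold dilutions from 50 μM (0.1% DMSO final), in triplicate wells with ≥2 biological replicates, over 72 h at 37°C.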

[10] = test system: gene expression in MV4:11 cells; test: RNA-Seq; format: cell-based, human; details: overlap of RNA-seq and WDR5 ChIP-seq, MV4:11
[11] = test system: NPM1 localisation in MV4:11 cells; test: Nucleophosmin; format: cell-based, human; details: MV4:11, 4 μM, 3 days
Method in brief: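 Cells were cytospun onto slides (100,000 cells, 800 rpm, 3 min) and immunostained for NPM. The per-cell nucleolar-to-nucleoplasmic NPM ratio was quantified from two biological replicates (SD). One-way ANOVA with Dunnett's test versus DMSO.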

[12] = test system: MV4:11 cells; test: Cell cycle analysis; format: cell-based, human; details: 2 μM, up to 6 days
Method in brief: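 1 million cells were fixed dropwise in ice-cold 70% ethanol (≥2 h, […]) and stained with PI (10 μg/mL) plus RNase for 20 min at RT in the dark. Flow: ≥10,000 events, doublets excluded. Three biological replicates, SEM.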

[13] = biological target: WDR5 (Homo sapiens, UniProt P61964); test: ChIP-Seq of WDR5; format: cell-based; details: MV4:11, 2 μM, 4 h
Method in brief: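 MV4:11 cells at 10^6/ml were treated 4 h with 2 μM test compound, negative control or 0.1% DMSO. Cells were concentrated to 4 × 10^6/ml in PBS, fixed in 1% formaldehyde for 10 min at RT and quenched with 125 mM glycine. They were lysed in 1% SDS FA buffer. Sheared chromatin was diluted to 0.1% SDS and immunoprecipitated overnight at 4°C with anti-WDR5 (D9E1I or 429A) or IgG on BSA-blocked protein-A agarose. Peaks were compared by normalized average read counts.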

[14] = test system: HL60 cells; test: Proliferation assay; format: cell-based; details: Homo sapiens, HL-60, 72 h
Method in brief: as §1

SMILES: Cc1nc(F)ccc1-c1cc(Cn2ccn(C)c2=N)cc(C(=O)NCc2ccc(Cl)c(Cl)c2)c1 [Compound C6, N-(3,4-Dichlorobenzyl)-3-(6-fluoro-2-methylpyridin-3-yl)-5-((2-imino-3-methyl-2,3-dihydro-1H-imidazol-1-yl)methyl)benzamide]
- polysome-associated mRNAs [1]: promoted an accumulation of polysome-associated mRNAs for TP53
- p53 and p21 protein induction [2]: p53 and p21 are also induced
- GI50 [3]: 18 µM
- specificity of HMT inhibition among all MLL/SET complexes [4]: specific for MLL1, with little activity against other MLL/SET family members
- window of selectivity for MLL1 over other MLL/SET complexes [4]: ≥ 250 fold
- IC50 ([4]; MLL1 HMT IC50, H3 peptide as substrate): ~0.02 µM
- GI50 [5]: > 50 µM
- OPP incorporation ([6]; 1 day): measurable reduction in OPP incorporation
- OPP incorporation ([6]; 6 days): roughly half of the cells in the C6-treated population incorporated OPP at levels similar to those of cells treated with CHX
- GI50 [7]: > 50 µM
- GI50 [8]: > 50 µM
- GI50 [9]: 31.7 ± 2.32 µM
- number of WDR5-bound genes induced [10]: 1
- number of WDR5-bound genes repressed [10]: 59
- NPM1 distribution, nucleolar stress [11]: redistribution of nucleophosmin (NPM1) from the nucleolus to the nucleoplasm
- cell-cycle distribution, sub-G1 DNA content [12]: time-dependent increase in cells with a sub-G1 DNA content
- WDR5 binding events on chromatin [13]: robust decrease in all detectable WDR5 binding events
- GI50 [14]: 14.8 ± 1.1 µM
